Experimental data reported in ChEMBL document CHEMBL1255409, “In vitro activity of ceftaroline against 623 diverse strains of anaerobic bacteria” (2010).

Tests used:
Type in all cases: functional
Solobacterium moorei = assay: Antimicrobial activity against Solobacterium moorei under anaerobic conditions after 44 hrs by CLSI-M11-47 protocol based agar dilution method
Procedure, shortened: (§1)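 Clinical isolates were stored at −70°C in 20% skim milk and identified phenotypically or by partial 16S rRNA sequencing. Each strain was subcultured twice from frozen stock. Cell paste from 48-h cultures was suspended in brucella broth to a 0.5 McFarland standard. About 10^5 CFU per spot were applied by Steers replicator to agar dilution plates prepared on the day of testing. Plates were incubated 44 h at 37°C in an anaerobic chamber. MIC was taken as the lowest concentration giving complete inhibition or marked reduction of growth versus the drug-free control.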

Clostridium subterminale = assay: Antimicrobial activity against Clostridium subterminale under anaerobic conditions after 44 hrs by CLSI-M11-47 protocol based agar dilution method
Procedure, shortened: (§2)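 Reference agar dilution per CLSI M11-A7 with plates made on test day. Clinical isolates were stored at −70°C in 20% skim milk, subcultured twice, and 48-h cell paste was suspended in brucella broth to 0.5 McFarland. About 10^5 CFU/spot was applied with a Steers replicator. Plates were incubated 44 h at 37°C anaerobically. MIC was the lowest concentration giving complete inhibition or marked growth reduction versus the drug-free control.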

Clostridium tertium = assay: Antimicrobial activity against Clostridium tertium under anaerobic conditions after 44 hrs by CLSI-M11-47 protocol based agar dilution method; procedure, shortened: as §2
[1] = test system: Prevotella melaninogenica; assay: Antimicrobial activity against Prevotella melaninogenica under anaerobic conditions after 44 hrs by CLSI-M11-47 protocol based agar dilution method; procedure, shortened: as §1
[2] = test system: Clostridium celerecrescens; assay: Antimicrobial activity against Clostridium celerecrescens under anaerobic conditions after 44 hrs by CLSI-M11-47 protocol based agar dilution method; details: Lacrimispora celerecrescens; procedure, shortened: as §2
Peptoniphilus lacrimalis = assay: Antimicrobial activity against Peptoniphilus lacrimalis under anaerobic conditions after 44 hrs by CLSI-M11-47 protocol based agar dilution method; procedure, shortened: as §1
Prevotella buccae = assay: Antimicrobial activity against Prevotella buccae under anaerobic conditions after 44 hrs by CLSI-M11-47 protocol based agar dilution method; details: Segatella buccae; procedure, shortened: as §1
Bacteroides caccae = assay: Antimicrobial activity against Bacteroides caccae under anaerobic conditions after 44 hrs by CLSI-M11-47 protocol based agar dilution method; procedure, shortened: as §2
Prevotella corporis = assay: Antimicrobial activity against Prevotella corporis under anaerobic conditions after 44 hrs by CLSI-M11-47 protocol based agar dilution method; procedure, shortened: as §1
Anaerococcus = assay: Antimicrobial activity against Anaerococcus sp. under anaerobic conditions after 44 hrs by CLSI-M11-47 protocol based agar dilution method; procedure, shortened: as §2
[3] = test system: Bacteroides thetaiotaomicron; assay: Antimicrobial activity against Bacteroides thetaiotaomicron under anaerobic conditions after 44 hrs by CLSI-M11-47 protocol based agar dilution method; procedure, shortened: as §2
Anaerococcus murdochii = assay: Antimicrobial activity against Anaerococcus murdochii under anaerobic conditions after 44 hrs by CLSI-M11-47 protocol based agar dilution method; procedure, shortened: as §2
Prevotella bergensis = assay: Antimicrobial activity against Prevotella bergensis under anaerobic conditions after 44 hrs by CLSI-M11-47 protocol based agar dilution method; details: Hallella bergensis; procedure, shortened: as §1
Anaerococcus octavius = assay: Antimicrobial activity against Anaerococcus octavius under anaerobic conditions after 44 hrs by CLSI-M11-47 protocol based agar dilution method; procedure, shortened: as §2
Prevotella nanceiensis = assay: Antimicrobial activity against Prevotella nanceiensis under anaerobic conditions after 44 hrs by CLSI-M11-47 protocol based agar dilution method; details: Hoylesella nanceiensis; procedure, shortened: as §1
Eubacterium cylindroides = assay: Antimicrobial activity against Eubacterium cylindroides under anaerobic conditions after 44 hrs by CLSI-M11-47 protocol based agar dilution method; details: Faecalitalea cylindroides; procedure, shortened: as §2
Lacticaseibacillus casei = assay: Antimicrobial activity against Lactobacillus casei under anaerobic conditions after 44 hrs by CLSI-M11-47 protocol based agar dilution method; procedure, shortened: as §1
[4] = test system: Parabacteroides distasonis; assay: Antimicrobial activity against Bacteroides distasonis under anaerobic conditions after 44 hrs by CLSI-M11-47 protocol based agar dilution method; procedure, shortened: as §2
Bacteroides fragilis = assay: Antimicrobial activity against Bacteroides fragilis under anaerobic conditions after 44 hrs by CLSI-M11-47 protocol based agar dilution method; procedure, shortened: as §2
Parabacteroides merdae = assay: Antimicrobial activity against Bacteroides merdae under anaerobic conditions after 44 hrs by CLSI-M11-47 protocol based agar dilution method; procedure, shortened: as §2
Porphyromonas somerae = assay: Antimicrobial activity against Porphyromonas somerae under anaerobic conditions after 44 hrs by CLSI-M11-47 protocol based agar dilution method; procedure, shortened: as §1
[5] = test system: Paraclostridium bifermentans; assay: Antimicrobial activity against Clostridium bifermentans under anaerobic conditions after 44 hrs by CLSI-M11-47 protocol based agar dilution method; procedure, shortened: as §2
Clostridium baratii = assay: Antimicrobial activity against Clostridium baratii under anaerobic conditions after 44 hrs by CLSI-M11-47 protocol based agar dilution method
[6] = test system: Paeniclostridium sordellii; assay: Antimicrobial activity against Clostridium sordellii under anaerobic conditions after 44 hrs by CLSI-M11-47 protocol based agar dilution method; details: Paraclostridium sordellii; procedure, shortened: as §2
Anaerococcus vaginalis = assay: Antimicrobial activity against Anaerococcus vaginalis under anaerobic conditions after 44 hrs by CLSI-M11-47 protocol based agar dilution method; procedure, shortened: as §2
Actinomyces turicensis = assay: Antimicrobial activity against Actinomyces turicensis under anaerobic conditions after 44 hrs by CLSI-M11-47 protocol based agar dilution method; details: Schaalia turicensis; procedure, shortened: as §2
Clostridium butyricum = assay: Antimicrobial activity against Clostridium butyricum under anaerobic conditions after 44 hrs by CLSI-M11-47 protocol based agar dilution method
Bacteroides uniformis = assay: Antimicrobial activity against Bacteroides uniformis under anaerobic conditions after 44 hrs by CLSI-M11-47 protocol based agar dilution method; procedure, shortened: as §2
Clostridium citroniae = assay: Antimicrobial activity against Clostridium citroniae under anaerobic conditions after 44 hrs by CLSI-M11-47 protocol based agar dilution method; details: Enterocloster citroniae; procedure, shortened: as §2
Prevotella bivia = assay: Antimicrobial activity against Prevotella bivia under anaerobic conditions after 44 hrs by CLSI-M11-47 protocol based agar dilution method; procedure, shortened: as §1
Hoylesella loescheii = assay: Antimicrobial activity against Prevotella loescheii under anaerobic conditions after 44 hrs by CLSI-M11-47 protocol based agar dilution method; procedure, shortened: as §1
Clostridium symbiosum = assay: Antimicrobial activity against Clostridium symbiosum under anaerobic conditions after 44 hrs by CLSI-M11-47 protocol based agar dilution method; procedure, shortened: as §2

CCO/N=C(\C(=O)N[C@@H]1C(=O)N2C(C(=O)[O-])=C(Sc3nc(-c4cc[n+](C)cc4)cs3)CS[C@H]12)c1nsc(NP(=O)(O)O)n1 [CEFTAROLINE FOSAMIL]
0.125 µg/mL: MIC50 (Solobacterium moorei) | MIC50 (Eubacterium cylindroides)
32 µg/mL: MIC90 [1] | MIC90 (Prevotella corporis) | MIC90 (Prevotella bergensis) | MIC90 (Prevotella nanceiensis) | MIC90 (Hoylesella loescheii)
0.25 µg/mL: MIC90 (Solobacterium moorei) | MIC90 (Eubacterium cylindroides) | MIC90 (Actinomyces turicensis)
0.015 µg/mL: MIC50 (Porphyromonas somerae) | MIC50 (Actinomyces turicensis)
16 µg/mL: MIC90 (Clostridium subterminale) | MIC90 (Clostridium tertium) | MIC90 [2] | MIC50 (Bacteroides fragilis) | MIC90 [5] | MIC90 (Clostridium baratii) | MIC90 [6] | MIC90 (Clostridium butyricum) | MIC90 (Clostridium symbiosum)
64 µg/mL: MIC90 (Prevotella buccae) | MIC50 (Bacteroides caccae) | MIC50 [3] | MIC50 [4] | MIC90 (Bacteroides fragilis) | MIC50 (Parabacteroides merdae) | MIC50 (Bacteroides uniformis) | MIC90 (Prevotella bivia)
1 µg/mL: MIC90 (Peptoniphilus lacrimalis) | MIC90 (Anaerococcus) | MIC90 (Anaerococcus murdochii) | MIC90 (Anaerococcus octavius) | MIC90 (Lacticaseibacillus casei) | MIC90 (Anaerococcus vaginalis) | MIC50 (Clostridium citroniae)
> 64 µg/mL: MIC90 (Bacteroides caccae) | MIC90 [3] | MIC90 [4] | MIC90 (Parabacteroides merdae) | MIC90 (Bacteroides uniformis)
2 µg/mL: MIC50 [1] | MIC50 (Prevotella corporis) | MIC50 (Prevotella bergensis) | MIC50 (Prevotella nanceiensis) | MIC90 (Clostridium citroniae) | MIC50 (Prevotella bivia) | MIC50 (Hoylesella loescheii)
> 16 µg/mL: MIC90 (Porphyromonas somerae)
0.06 µg/mL: MIC50 (Peptoniphilus lacrimalis) | MIC50 (Anaerococcus) | MIC50 (Anaerococcus murdochii) | MIC50 (Anaerococcus octavius) | MIC50 (Anaerococcus vaginalis)
0.5 µg/mL: MIC50 (Clostridium subterminale) | MIC50 (Clostridium tertium) | MIC50 [2] | MIC50 (Prevotella buccae) | MIC50 (Lacticaseibacillus casei) | MIC50 [5] | MIC50 (Clostridium baratii) | MIC50 [6] | MIC50 (Clostridium butyricum) | MIC50 (Clostridium symbiosum)

CO/N=C(\C(=O)N[C@@H]1C(=O)N2C(C(=O)O)=C(CSc3nc(=O)c(O)nn3C)CS[C@H]12)c1csc(N)n1 [CEFTRIAXONE]
32 µg/mL: MIC90 [1] | MIC50 (Lacticaseibacillus casei) | MIC50 (Bacteroides fragilis) | MIC90 (Clostridium citroniae)
0.5 µg/mL: MIC50 (Solobacterium moorei) | MIC50 (Eubacterium cylindroides) | MIC90 (Actinomyces turicensis)
4 µg/mL: MIC50 (Clostridium citroniae)
8 µg/mL: MIC90 (Prevotella corporis) | MIC90 (Prevotella bergensis) | MIC90 (Prevotella nanceiensis) | MIC90 (Hoylesella loescheii)
> 64 µg/mL: MIC50 (Bacteroides caccae) | MIC90 (Bacteroides caccae) | MIC50 [3] | MIC90 [3] | MIC50 [4] | MIC90 [4] | MIC50 (Parabacteroides merdae) | MIC90 (Parabacteroides merdae) | MIC50 (Bacteroides uniformis) | MIC90 (Bacteroides uniformis) | MIC90 (Prevotella bivia)
64 µg/mL: MIC90 (Clostridium subterminale) | MIC90 (Clostridium tertium) | MIC90 [2] | MIC90 (Prevotella buccae) | MIC90 (Lacticaseibacillus casei) | MIC90 (Bacteroides fragilis) | MIC90 (Porphyromonas somerae) | MIC90 [5] | MIC90 (Clostridium baratii) | MIC90 [6] | MIC90 (Clostridium butyricum) | MIC90 (Clostridium symbiosum)
0.125 µg/mL: MIC50 (Actinomyces turicensis)
0.015 µg/mL: MIC50 (Porphyromonas somerae)
2 µg/mL: MIC90 (Solobacterium moorei) | MIC50 (Clostridium subterminale) | MIC50 (Clostridium tertium) | MIC50 [1] | MIC50 [2] | MIC90 (Eubacterium cylindroides) | MIC50 [5] | MIC50 (Clostridium baratii) | MIC50 [6] | MIC50 (Clostridium butyricum) | MIC50 (Prevotella bivia) | MIC50 (Clostridium symbiosum)
1 µg/mL: MIC50 (Prevotella corporis) | MIC50 (Prevotella bergensis) | MIC50 (Prevotella nanceiensis) | MIC50 (Hoylesella loescheii)
16 µg/mL: MIC90 (Peptoniphilus lacrimalis) | MIC90 (Anaerococcus) | MIC90 (Anaerococcus murdochii) | MIC90 (Anaerococcus octavius) | MIC90 (Anaerococcus vaginalis)
0.25 µg/mL: MIC50 (Peptoniphilus lacrimalis) | MIC50 (Prevotella buccae) | MIC50 (Anaerococcus) | MIC50 (Anaerococcus murdochii) | MIC50 (Anaerococcus octavius) | MIC50 (Anaerococcus vaginalis)
